Assay results pooled from the literature.
Compare with care: the assays were run in different laboratories.
CA1: Carbonic anhydrase 1 (CA1, Homo sapiens, UniProt P00915)
Sigmar1: Sigma non-opioid intracellular receptor 1 (Sigmar1, Rattus norvegicus, UniProt Q9R0C9)
HTR3A: 5-hydroxytryptamine receptor 3A (HTR3A, Homo sapiens, UniProt P46098)
CA2: Carbonic anhydrase 2 (CA2, Homo sapiens, UniProt P00918)
SNCA fibril: Alpha-synuclein, fibril (SNCA, Homo sapiens, UniProt P37840)
ADRA2A: Alpha-2A adrenergic receptor (ADRA2A, Homo sapiens, UniProt P08913)
OPRD1: Delta-type opioid receptor (OPRD1, Homo sapiens, UniProt P41143)
Pam: Peptidylglycine alpha-amidating monooxygenase (Pam, Rattus norvegicus, UniProt P14925)

`NC(=O)N1c2ccccc2C=Cc2ccccc21` has a Ki of 811 µM (NAD(P)H dehydrogenase [quinone] 1 (NQO1, Homo sapiens, UniProt P15559); enzyme activity, inhibitor, absorbance).
The Ki of `NS(=O)(=O)c1nnc(NC(=O)C2CC2)s1` is reported as 0.157 µM (CA1; enzyme activity, inhibitor).
`O=C(c1ccccc1)c1ccc(CNCCCN2C(=O)c3ccccc3C2=O)cc1` gave a Ki of 0.311 µM (Sigmar1; ligand displacement, radioligand; cell membranes).
The Ki of `Cc1nc2cc(OCCCCN3CCN(c4cccc(Cl)c4Cl)CC3)ccc2s1` is reported as 0.13 µM (HTR3A; cell-free assay, radioligand).
With `CC1CCC(C(=O)Nc2nnc(S(N)(=O)=O)s2)CC1` (stereo not drawn) the Ki was 0.026 µM (CA2; enzyme activity, inhibitor).
With `COc1ccc(C(=O)Nc2ccc(N3CCCN(c4ccccn4)CC3)cn2)cc1` the Ki was 0.185 µM (SNCA fibril; ligand displacement, radioligand).
With `O=C(c1ccc(CNCCCN2CCN(c3ccc(F)cc3)CC2)cc1)c1ccc([N+](=O)[O-])cc1` the Ki was 2.41 µM (Sigmar1; ligand displacement, radioligand; cell membranes).
`CC[Si](C#Cc1ccc2c(c1)C=C([N+](=O)[O-])C(C(F)(F)F)O2)(CC)CC` (stereo not drawn) has a Ki of 1.6 µM (ADRA2A; cell-free assay, radioligand).
`Oc1cccc(Nc2nc(-c3ccc(F)cc3F)cs2)c1` gave a Ki of 3.6 µM (Cholecystokinin receptor type A (CCKAR, Homo sapiens, UniProt P32238); cell-free assay).
With `CCCCN1CCC(COC(=O)c2ccc(N)c(OCF)c2)CC1` the Ki was > 10 µM (OPRD1; cell-free assay, radioligand).
For `O=C1c2ccccc2CCN1CCCCN1CCN(c2cccc(Cl)c2Cl)CC1`, the Ki was 0.099 µM (HTR3A; ligand displacement, radioligand).
For `C#CCN(CCCN1CCN(C2CCCCC2)CC1)CC(=O)Nc1ccc(C(=O)c2ccccc2)cc1`, the Ki was 0.0169 µM (Sigmar1; ligand displacement, radioligand; cell membranes).
For `O=C(O)C=Cc1ccc([N+](=O)[O-])cc1`, the Ki was 600 µM (Pam; enzyme activity, inhibitor; pH 6).
`C#CCNCCCN1CCN(CCCNC(=O)c2ccc(C(=O)c3ccc([N+](=O)[O-])cc3)cc2)CC1` gave a Ki of 0.445 µM (Sigmar1; ligand displacement, radioligand; cell membranes).
For `CN(C)c1cccc2c(S(=O)(=O)Nc3ccc(C=CC(=O)O)cc3)cccc12`, the Ki was 10 µM (Pam; enzyme activity, inhibitor).
The Ki of `CNC(=O)[C@@]12C[C@@H]1[C@@H](n1cnc3c(NC)nc(C#Cc4ccccc4)nc31)[C@H](O)[C@@H]2O` is reported as > 10 µM (OPRD1; ligand displacement, radioligand).
For `COc1ccc(C(=O)Nc2ccc(N3CCC4(CC3)CCN(c3ccccn3)CC4)cc2)cc1`, the Ki was > 1 µM (SNCA fibril; ligand displacement, radioligand).
The Ki of `CCCCOC(=O)[C@@]12C[C@@H]1[C@@H](n1cnc3c(NC)nc(C#Cc4ccc(Cl)s4)nc31)[C@H](O)[C@@H]2O` is reported as > 10 µM (OPRD1; ligand displacement, radioligand).
The Ki of `NS(=O)(=O)c1nnc(NC(=O)CC2CCC2)s1` is reported as 0.0778 µM (CA1; enzyme activity, inhibitor).
With `NS(=O)(=O)c1ccc(-n2nccc2-c2ccc(N3CCOCC3)cc2)cc1` the Ki was 0.624 µM (CA2; enzyme activity, inhibitor, stopped-flow).
With `NS(=O)(=O)c1nnc(NC(=O)CC2CCCC2)s1` the Ki was 0.0863 µM (CA1; enzyme activity, inhibitor).
With `C#CCN(CCCN1CCN(C2CCCCC2)CC1)c1ccc(C(=O)c2ccccc2)cc1` the Ki was 0.652 µM (Sigmar1; ligand displacement, radioligand; cell membranes).
With `CCOC(=O)[C@@]12C[C@@H]1[C@@H](n1cnc3c(NC)nc(C#Cc4ccc(Cl)s4)nc31)[C@H](O)[C@@H]2O` the Ki was > 10 µM (OPRD1; ligand displacement, radioligand).
The Ki of `CN1CCN(c2ccc(-c3ccnn3-c3ccc(S(N)(=O)=O)cc3)cc2)CC1` is reported as 0.587 µM (CA2; enzyme activity, inhibitor, stopped-flow).
For `NS(=O)(=O)c1nnc(NC(=O)C2CCCC2)s1`, the Ki was 0.0262 µM (CA2; enzyme activity, inhibitor).
For `CNC(=O)[C@@]12C[C@@H]1[C@@H](n1cnc3c(NC4CC4c4ccccc4)nc(C#Cc4ccccc4)nc31)[C@H](O)[C@@H]2O` (mixture of isomers), the Ki was > 10 µM (OPRD1; ligand displacement, radioligand).
With `NS(=O)(=O)c1ccc(C(F)(F)F)cc1` the Ki was ~0.23 µM (CA2; enzyme activity, inhibitor, absorbance).
With `CNc1nc(C#Cc2ccc(Cl)s2)nc2c1ncn2[C@H]1[C@H](O)[C@H](O)[C@]2(C(=O)OC)C[C@H]12` the Ki was > 10 µM (OPRD1; ligand displacement, radioligand).
With `NS(=O)(=O)c1nnc(NC(=O)CC2CC2)s1` the Ki was 0.0076 µM (CA2; enzyme activity, inhibitor).
The Ki of `NS(=O)(=O)c1ccc(-n2nccc2-c2ccc(N3CCCCC3)cc2)cc1` is reported as 0.689 µM (CA2; enzyme activity, inhibitor, stopped-flow).
`CNC(=O)[C@@]12C[C@@H]1[C@@H](n1cnc3c(NC)nc(C#Cc4ccccc4Cl)nc31)[C@H](O)[C@@H]2O` gave a Ki of > 10 µM (OPRD1; ligand displacement, radioligand).
`O=C(CCCCC1SC[C@@H]2NC(=O)N[C@H]12)NCCCN(CCCN1CCN(C2CCCCC2)CC1)CC(=O)Nc1ccc(C(=O)c2ccccc2)cc1` (stereo in doubt) gave a Ki of 0.221 µM (Sigmar1; ligand displacement, radioligand; cell membranes).
The Ki of `CNC(=O)[C@@]12C[C@@H]1[C@@H](n1cnc3c(NCCC(F)(F)F)nc(C#Cc4ccc(Cl)s4)nc31)[C@H](O)[C@@H]2O` is reported as > 10 µM (OPRD1; ligand displacement, radioligand).
`CN(C)c1ccc(C=CC(=O)O)cc1` has a Ki of 3000 µM (Pam; enzyme activity, inhibitor; pH 6).
The Ki of `CNC(=O)[C@H]1O[C@@H](n2cnc3c(NC)nc(C#Cc4ccc(Cl)s4)nc32)[C@H](O)[C@@H]1O` is reported as > 10 µM (OPRD1; ligand displacement, radioligand).
With `Nc1ccnc2ccccc12` the Ki was 5.6 µM (ADRA2A; ligand displacement, radioligand; cell membranes).
